# Screening data deposited in PubChem BioAssay by Johns Hopkins Ion Channel Center.
# A selection: hits, their analogues and other compounds. The true share with any hit is near 3.7%.
# Kir21 inh = Kir2.1 (mouse) channel inhibition; B-score at 10 µM; HEK293-Kir2.1, FluxOR thallium flux fluorescence; active compounds read low; P35561; actives 0.85% (n = 310,000);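 active = fluorescence ratio B-score at or below minus 3 SD of library scores, with starting-brightness B-score within 2 SD, cut at about -4.2 in these data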;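 note: channel flux triggered by added potassium and thallium sulfate stimulus; B-score of peak minus minimum fluorescence over baseline after thallium stimulus; more negative B-score means stronger Kir2.1 block with less thallium influx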
# hERG protect = hERG (human) protection from proarrhythmic block | actives 0.51% (n = 310,000) | activation (rescue from dofetilide block), less the hit threshold, % at 10 µM | CHO-hERG, FluxOR thallium flux, dofetilide IC70 present;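 active = activation above the mean of controls blocked by dofetilide plus 5 SD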;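 note: thallium influx through hERG after potassium depolarization seen as dye fluorescence rise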
# Target sequence (Q12809 whole entry, looked up): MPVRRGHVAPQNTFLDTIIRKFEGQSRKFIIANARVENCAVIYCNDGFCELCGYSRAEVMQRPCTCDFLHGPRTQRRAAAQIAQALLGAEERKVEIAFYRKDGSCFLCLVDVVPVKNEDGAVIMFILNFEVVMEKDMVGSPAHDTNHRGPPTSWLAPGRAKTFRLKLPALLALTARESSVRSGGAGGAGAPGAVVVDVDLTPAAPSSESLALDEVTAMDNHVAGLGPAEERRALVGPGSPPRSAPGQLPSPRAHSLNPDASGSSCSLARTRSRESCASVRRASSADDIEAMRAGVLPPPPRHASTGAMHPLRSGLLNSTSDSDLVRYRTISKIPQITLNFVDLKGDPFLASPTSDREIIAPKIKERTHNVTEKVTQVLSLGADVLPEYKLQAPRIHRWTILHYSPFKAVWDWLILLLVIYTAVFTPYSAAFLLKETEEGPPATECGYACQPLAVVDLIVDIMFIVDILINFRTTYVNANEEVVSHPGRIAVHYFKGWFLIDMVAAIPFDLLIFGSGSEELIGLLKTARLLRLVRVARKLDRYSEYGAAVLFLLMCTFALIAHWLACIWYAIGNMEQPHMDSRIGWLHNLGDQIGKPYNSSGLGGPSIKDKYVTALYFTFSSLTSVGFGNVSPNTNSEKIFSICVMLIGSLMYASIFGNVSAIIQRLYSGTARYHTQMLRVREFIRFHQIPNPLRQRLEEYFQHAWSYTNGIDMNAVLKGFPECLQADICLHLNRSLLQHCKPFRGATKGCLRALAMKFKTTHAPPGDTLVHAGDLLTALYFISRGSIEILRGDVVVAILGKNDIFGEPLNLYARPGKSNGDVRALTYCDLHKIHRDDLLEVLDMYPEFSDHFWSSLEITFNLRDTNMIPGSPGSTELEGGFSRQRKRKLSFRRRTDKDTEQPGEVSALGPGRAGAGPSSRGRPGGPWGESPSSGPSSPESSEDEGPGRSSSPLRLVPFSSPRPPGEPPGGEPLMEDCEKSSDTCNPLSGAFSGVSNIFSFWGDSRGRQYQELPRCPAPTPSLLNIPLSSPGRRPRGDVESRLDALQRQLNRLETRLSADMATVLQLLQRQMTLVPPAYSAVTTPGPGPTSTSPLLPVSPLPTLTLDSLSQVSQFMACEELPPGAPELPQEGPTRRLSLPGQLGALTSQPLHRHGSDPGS
# KCNK3 inh = human KCNK3 channel inhibition, primary screen; actives 0.84% (n = 340,000); O14649; B-score at 10 µM; AID 602410; CHO-KCNK3 thallium flux, FluxOR fluorescence; active compounds read low;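 active = B-score under library mean minus 4 SD, starting fluorescence ratio at most library mean plus 5 SD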;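 note: more negative B-score means stronger inhibition of thallium flux through KCNK3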
# KCNQ1 inh = inhibitors of human KCNQ1 potassium channel. AID 2642. CHO-K1 KCNQ1, FluxOR thallium flux fluorescence; active compounds read high. P51787. B-score at 10 µM. actives 1.3% (n = 310,000);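 active = compounds whose thallium flux B-score, printed positive for inhibition, exceeds three library SD while starting fluorescence stays within three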;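 note: channel opened by potassium depolarization with thallium stimulus after 20 min compound exposure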
# KCNQ1 pot = human KCNQ1 channel potentiation or activation; P51787; CHO-K1 KCNQ1, thallium flux FluxOR fluorescence; active compounds read high; B-score at 10 µM; actives 0.35% (n = 310,000); AID 2648;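 active = fluorescence ratio B-score, a plate-corrected score, at least three library SD, with initial intensity B-score within 5 SD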
#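 assay system = KCNQ1-transfected CHO-K1 cells | medium = assay buffer with matched DMSO | probe or stimulus = depolarizing K+/Tl+ stimulus, K2SO4 and Tl2SO4 each 12.5 mM in 5x stock | dosing = single dose | incubation = dye 90 min, compound 20 min, room temperature | detection = kinetic FluxOR fluorescence, 10 s baseline plus 110 s post-stimulus | evaluation = ratio B score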
# KCNK9 inh = human KCNK9 channel inhibition; Q9NPC2; HEK293 KCNK9, FluxOR thallium flux fluorescence; active compounds read low; B-score at 10 µM; actives 1.2% (n = 310,000);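 active = ratio B-score over 3 SD below the library mean, with starting fluorescence within 5 SD of its mean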;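 note: negative B-score means less thallium flux so channel inhibition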
# KCNQ1 block val = reconfirmed blocker of the human KCNQ1 potassium channel. shares compounds with KCNQ1 inh. KCNQ1 cell line, FluxOR thallium flux fluorescence. inhibition, % at 10 µM. actives 93% (n = 1,600). AID 588353;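 active = primary screen active, with duplicate mean exceeding buffer control mean plus 3 SD of buffer wells, cut at about 28% in these data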;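 note: 0% = buffer control ratio and 100% = XE991 inhibitor control ratio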
# CHO KCNQ1 ctr = counter-screen for KCNQ1 inhibitors: effect in parental CHO cells | shares compounds with KCNQ1 inh | parental CHO-K1, FluxOR thallium flux fluorescence ratio; active compounds read low; zero means no signal rise above baseline | fluorescence ratio (Tl flux) at 10 µM | actives 21% (n = 1,600);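 active = mean of duplicate thallium-flux fluorescence ratios in parental host cells more than 5 SD below the buffer control mean, cut at about 0.38 in these data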;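 note: ratio is peak minus minimum fluorescence divided by baseline fluorescence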
# KCNQ1 APC inh = confirmation of human KCNQ1 potassium channel inhibitors by electrophysiology. AID 624120. calls only at 10 µM. shares compounds with KCNQ1 inh. actives 20% (n = 490). KCNQ1-CHO cells, automated patch clamp current;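 active = KCNQ1 current drop exceeding 3 SD of negative control wells, seen in both duplicate runs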;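 note: steady state current during a 2 s step from -80 to +40 mV; negative values mean current inhibition and positive values mean potentiation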
# KCNQ2 spec = selectivity of KCNQ1 inhibitors: inhibition of rat KCNQ2 channel; inhibition, % at 10 µM; shares compounds with KCNQ1 inh; actives 71% (n = 1,600); KCNQ2 cells, FluxOR thallium flux fluorescence; AID 651746;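 active = mean percent inhibition of the KCNQ2 thallium signal more than 5 SD above the buffer-only control wells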;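 note: KCNQ2 expressed in CHO cells; 0% = buffer control wells and 100% = XE-991 inhibitor control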
# KCNQ1-KCNE1 inh = human KCNQ1/KCNE1 inhibition in KCNQ1 specificity screen. KCNQ1/KCNE1 cells, FluxOR thallium flux fluorescence. shares compounds with KCNQ1 inh. inhibition, % at 10 µM. actives 77% (n = 1,600). AID 652147;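 active = mean percent inhibition of duplicate wells above the buffer-only control mean plus 3 SD of those controls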;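 note: 0% = buffer only wells and 100% = XE-991 inhibitor control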
# * = called active by the depositor; i = inactive; / = no result given; + = active, no number.
SMILES,Kir21 inh,hERG protect,KCNK3 inh,KCNQ1 inh,KCNQ1 pot,KCNK9 inh,KCNQ1 block val,CHO KCNQ1 ctr,KCNQ2 spec,KCNQ1-KCNE1 inh,others
CCOc1ccc(NC(=O)CCC(=O)c2ccc(Br)cc2)cc1,0.88,-3.8,i,i,i,i,/,/,/,/,
COC(=O)c1sccc1NC(=O)COc1ccc(F)cc1Cl,1.64,-11.2,i,i,i,i,/,/,/,/,
CN(CCOc1ccccc1)CC(=O)Nc1ccc([N+](=O)[O-])cc1Cl,-0.38,-9.9,i,i,i,i,/,/,/,/,
CC(C)C(=O)Nc1ccc(Oc2ccc3c(c2)C(=O)NC3=O)cc1,-1.31,-9.5,i,i,i,i,/,/,/,/,
COc1cccc(N2CCN(S(=O)(=O)c3ccc4ccccc4c3)CC2)c1,/,/,i,/,/,/,/,/,/,/,
CC(C)NC(=O)c1onc(CSc2ccc(C(C)C)cc2)c1C(=O)O,-0.24,-17.1,i,10*,i,i,88.5*,0.467,72.7%*,41.5%*,
S=C(NCCNC(=S)Nc1ccccc1Cl)Nc1ccccc1Cl,0.5,-5.4,i,7*,i,i,62.0*,0.588,82.0%*,i,
COc1ccccc1N1CCN(C(=O)CCC(=O)Nc2nnc(C(C)C)s2)CC1,0.55,-9.6,i,i,i,i,/,/,/,/,
Cc1[nH]c2ccccc2c1C(=O)COc1ccccc1,-2.76,-12.3,i,7*,i,i,0.0,0.481,63.3%*,40.0%*,
CCOC(=O)c1c(C)n(C)c2ccc(O)c(CN3CCC(C)CC3)c12,-2.69,-12.7,i,i,i,i,/,/,/,/,
COc1ccc(-c2csc(NC(=O)C3CCN(c4ncnc5sc(C)c(C)c45)CC3)n2)cc1OC,0.4,-16.3,i,9*,i,i,122.0*,0.406,82.7%*,103.0%*,KCNQ1 APC inh=i
CCc1ccccc1NC(=O)CN1CCN(CC(=O)Nc2cc(C)ccc2OC)CC1,-0.82,-4.4,i,i,i,i,/,/,/,/,
Cc1ccc(SCCNS(=O)(=O)c2ccc(F)cc2)cc1,-1.5,-17.5,i,7*,i,i,47.0*,0.484,62.0%*,50.5%*,
CC1CCc2c(sc3nc(C(C)(C)C)nc(N4CCN(C(=O)CCl)CC4)c23)C1 (centres undefined),-1.11,-4.8,i,11*,i,i,109.5*,0.408,128.0%*,156.0%*,KCNQ1 APC inh=i
CN(CC(=O)Nc1cccc(F)c1)C(=O)c1cn(-c2ccccc2)nc1-c1cccs1,-0.06,-11.3,i,8*,i,i,79.0*,0.49,83.3%*,108.5%*,
O=S1(=O)c2c(F)cccc2O[C@@H](COCc2ccccc2)CN1CCc1ccc(F)cc1,/,/,i,/,/,/,/,/,/,/,
Cc1cccc(Cn2c(C(C)(C)C)cc3cccnc32)c1,-5.12*,-9.9,i,8*,i,i,64.0*,0.45,67.0%*,i,
Cc1c(C#N)c2ccccc2n1C,-1.45,-7.9,i,i,i,i,/,/,/,/,
Cc1ccccc1C(C)NC(=O)COC(=O)Cn1cc(C(F)(F)F)ccc1=O (centres undefined),/,/,i,/,/,/,/,/,/,/,
COc1ccc(NC(=O)c2cc(-c3cc(C)cc(C)c3O)n[nH]2)cc1Cl,1.55,-8.5,-9.16*,8*,i,i,168.5*,0.272*,114.0%*,+,
